In brackets after ≈: the same amount, converted by molar mass.
How the values were obtained:
Rattus norvegicus [1] = test: Total plasma concentration in Sprague-Dawley rat at 3 mg/kg, po after 1 to 3 hrs by LC/MS/MS analysis; format: ADME, organism-based; set-up: dose 3 mg/kg, route oral; conditions: in vivo
[2] = Displacement of [125I]sauvagine from CRF2 receptor in porcine choroid plexus homogenate by binding titration assay; format: tissue-based, Sus scrofa
Outline: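 Porcine choroid plexus homogenate; inhibition of [125I]-sauvagine binding measured in a titration format.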

[3] = Fraction unbound in human serum after 3 to 7 hrs by equilibrium dialysis; format: ADME, cell-free
Outline: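 Human serum spiked with compound, equilibrium-dialysed against isotonic phosphate buffer for 3 or 7 h (depending on system) at 37 °C; both sides measured by LC/MS/MS, unbound fraction as buffer/serum concentration ratio.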

[4] = Metabolic stability in rat liver microsomes assessed as compound remaining at 3 uM after 10 mins by HPLC/UV/MS analysis; format: ADME, Microsome; conditions: read-out: Stability
Outline: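 Pooled human or rat liver microsomes (1 mg/mL protein) with 3 μM compound and 1.3 mM NADPH in 100 mM sodium phosphate pH 7.4 at 37 °C; final 0.015% DMSO, 0.985% acetonitrile; stopped at 0 and 10 min, percent remaining by LC/MS/MS.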

Rattus norvegicus [5] = test: Neurotoxicity in Sprague-Dawley rat assessed as alteration of motor coordination up to 60 mg/kg by rotarod test; format: toxicity, organism-based; set-up: dose 60 mg/kg; conditions: in vivo
Rattus norvegicus [6] = test: Plasma free concentration in Sprague-Dawley rat at 1 mg/kg, po after 1 to 3 hrs by LC/MS/MS analysis; format: ADME, organism-based; set-up: dose 1 mg/kg, route oral; conditions: in vivo
Rattus norvegicus [7] = test: Total plasma concentration in Sprague-Dawley rat at 1 mg/kg, po after 1 to 3 hrs by LC/MS/MS analysis; format: ADME, organism-based; set-up: dose 1 mg/kg, route oral; conditions: in vivo
[8] = Volume of distribution at steady state in Sprague-Dawley rat at 2 mg/kg, iv after 0.17 to 24 hrs by LC/MS/MS analysis; format: ADME, organism-based; set-up: dose 2 mg/kg, route intravenous; conditions: in vivo, read-out: Vdss
Outline: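 Sprague–Dawley rats (n = 3) dosed 2 mg/kg iv in PEG:ethanol 90:10 (v/v) at 1 mL/kg. Plasma stored at –20 °C and quantified by LC/MS/MS after acetonitrile precipitation with internal standard.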

Rattus norvegicus [9] = test: Anxiolytic activity in Sprague-Dawley rat assessed as decrease in exit latency at 3 mg/kg, po after 60 mins by defensive withdrawal test relative to control; format: functional; set-up: scale not given: the % may be the effect or the level left
Outline: (§1)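 Rats placed in a darkened chamber within an open illuminated field; time to emerge measured 60 min after oral dosing (0.56–3 mg/kg), n = 8; percent decrease in exit latency versus vehicle-treated animals, p < 0.05 significance.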

[10] = Solubility in simulated intestinal fluid; format: physicochemical
Outline: (§2)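 Solubility measured in simulated gastric fluid and in simulated intestinal fluid (fed state).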

[11] = Drug metabolism in bile duct cannulated Sprague-Dawley rat assessed as GSH adduct formation in bile at 20 mg/kg, po after 24 hrs by HPLC/UV/MS analysis; format: ADME, organism-based; set-up: dose 20 mg/kg, route oral; conditions: in vivo
Outline: (§3)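 Male Sprague–Dawley bile duct cannulated rats (n = 3) dosed orally at 20 mg/kg in PEG/ethanol 90:10; vehicle-dosed controls (n = 3). Bile and urine pooled over 0–24 h, acetonitrile-precipitated and profiled by HPLC/UV/MS (Hydro-RP column, PDA 200–550 nm, positive-ion full and data-dependent scans).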

Liver microsomes = test: Metabolic stability in NADPH-fortified rat liver microsomes assessed as GSH adduct formation at 10 uM after 30 mins by HPLC/UV/MS analysis; format: ADME, Microsome; conditions: 0.5 h
Outline: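 Pooled rat or human liver microsomes 1 mg/mL, 10 μM substrate, 100 mM potassium phosphate pH 7.4, 37 °C, started with NADPH-regenerating system (1.3 mM NADP+, 3.3 mM glucose-6-phosphate, 3.3 mM MgCl2, 0.5 U/mL G6PDH); GSH 5 mM in trapping runs. Sampled 0 and 30 min, acetonitrile quench; abundance as UV peak area (330–340 nm) fraction of all drug-related components by HPLC/UV/MS.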

[12] = Oral bioavailability in Beagle dog at 2 mg/kg dosed as aqueous suspension of 1% polysorbate 80 in 0.5% methylcellulose after 0.25 to 24 hrs by LC/MS/MS analysis; format: ADME, organism-based, Canis lupus familiaris; conditions: in vivo
[13] = Dissociation constant, pKa by spectrophotometric titration method; format: physicochemical
Outline: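 Spectrophotometric titration over pH 2–11 in varying acetonitrile/water mixtures, extrapolated to 0% cosolvent.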

Rattus norvegicus [14] = test: Ex vivo receptor occupancy of CRF1 receptor in Sprague-Dawley rat brain parietal assessed as inhibition of [125I]sauvagine binding at 1 mg/kg, po after 90 mins by autoradiography; format: functional; conditions: 1.5 h
[15] = Aqueous solubility at pH 6.5; format: physicochemical
Rattus norvegicus [16] = test: Ex vivo receptor occupancy of CRF1 receptor in Sprague-Dawley rat brain parietal assessed as inhibition of [125I]sauvagine binding at 1.8 mg/kg, po after 90 mins by autoradiography; format: functional; conditions: 1.5 h
Rattus norvegicus [17] = test: Anxiolytic activity in Sprague-Dawley rat assessed as decrease in exit latency at 1.8 mg/kg, po after 60 mins by defensive withdrawal test relative to control; format: functional; set-up: scale not given: the % may be the effect or the level left; outline: as §1
[18] = Cmax in Sprague-Dawley rat at 10 mg/kg, po dosed as aqueous suspension of Labrafil M 1944CS/DMAC/polysorbate 80, 85:10:5 (v/v) after 2 to 4 hrs by LC/MS/MS analysis; format: ADME, organism-based; set-up: dose 10 mg/kg, route oral; conditions: in vivo
[19] = Drug metabolism in bile duct cannulated Sprague-Dawley rat assessed as unchanged parent drug remaining in bile at 20 mg/kg, po after 24 hrs by HPLC/UV/MS analysis; format: ADME, organism-based; set-up: dose 20 mg/kg, route oral; conditions: read-out: Activity; outline: as §3
Rattus norvegicus [20] = test: Total plasma concentration in Sprague-Dawley rat at 1.8 mg/kg, po after 1 to 3 hrs by LC/MS/MS analysis; format: ADME, organism-based; set-up: dose 1.8 mg/kg, route oral; conditions: in vivo
[21] = biological target: T1, Corticotropin-releasing factor receptor 1 (Homo sapiens, UniProt P34998); test: (§4) Antagonist activity at CRF1 receptor in human Y79 cells assessed as inhibition of CRF-stimulated cAMP production after 30 mins by HTRF analysis; format: functional, cell-based
T1 sequence (P34998 whole entry): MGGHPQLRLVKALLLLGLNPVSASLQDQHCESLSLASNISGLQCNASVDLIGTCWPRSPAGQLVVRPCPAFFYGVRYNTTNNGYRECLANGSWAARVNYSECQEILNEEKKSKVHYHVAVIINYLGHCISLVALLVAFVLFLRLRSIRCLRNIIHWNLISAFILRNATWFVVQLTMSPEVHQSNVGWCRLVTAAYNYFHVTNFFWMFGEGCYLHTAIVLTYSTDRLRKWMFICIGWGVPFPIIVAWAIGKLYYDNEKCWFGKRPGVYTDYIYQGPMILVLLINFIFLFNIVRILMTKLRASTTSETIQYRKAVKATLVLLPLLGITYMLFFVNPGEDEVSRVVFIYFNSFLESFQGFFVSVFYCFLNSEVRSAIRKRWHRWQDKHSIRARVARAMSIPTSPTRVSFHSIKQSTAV

[22] = biological target: T2, Corticotropin-releasing factor receptor 1 (Homo sapiens) (UniProt P34998); test: as §4; format: functional, cell-based
T2 sequence (whole entry): T1 sequence (P34998 whole entry)

[23] = Clearance in Beagle dog at 2 mg/kg, iv after 0.17 to 24 hrs by LC/MS/MS analysis; format: ADME, organism-based, Canis lupus familiaris; set-up: dose 2 mg/kg, route intravenous; conditions: in vivo
Outline: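 Male beagle dogs (n = 4), 2 mg/kg iv in propylene glycol:ethanol 90:10 (v/v), 1 mL/kg infused over 5 min at 0.2 mL/kg/min; femoral vein blood at 0.17–24 h; plasma frozen at –20 °C, analysed by LC/MS/MS.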

[24] = Solubility in simulated gastric fluid; format: physicochemical; outline: as §2

## COC[C@H](C1CC1)n1cc(C#N)nc(Nc2cc(C)c(OC(F)F)nc2C)c1=O
Rattus norvegicus [1]
  concentration: 0.14 µM
[2]
  IC50: > 10000 nM
[3]
  fraction unbound: 0.035
[4]
  remaining at 10 min, 3 µM: 70%
Rattus norvegicus [5]
  Activity: Non-toxic
Rattus norvegicus [6]
  Cp(f): 0.0016 µM
Rattus norvegicus [7]
  concentration: 0.045 µM
[8]
  Vd: 11 L/kg
Rattus norvegicus [9]
  Activity: 56%
[10]
  solubility: 7.4 µg/mL (≈ 18.3 µM)
[11]
  Activity: 0.1%
Liver microsomes
  Activity: 3%
[12]
  bioavailability: 53%
[13]
  pKa: < 2
Rattus norvegicus [14]
  inhibition in vivo at 1 mg/kg: 43%
[15]
  solubility: 4 µg/mL (≈ 9.87 µM)
Rattus norvegicus [16]
  inhibition in vivo at 1.8 mg/kg: 71%
Rattus norvegicus [17]
  Activity: 60%
[18]
  Cmax: 1.6 µM
[19]
  dose excreted at 24 h: 3%
Rattus norvegicus [20]
  concentration: 0.083 µM
[21]
  IC50: 1.9 nM
[22]
  inhibition: Dose-dependent effect
[23]
  clearance: 0.438 L/h/kg
[24]
  solubility: 15 µg/mL (≈ 37 µM)

— ChEMBL document CHEMBL1154735, “A strategy to minimize reactive metabolite formation: discovery of (S)-4-(1-cyclopropyl-2-methoxyethyl)-6-[6-(difluoromethoxy)-2,5-dimethylpyridin-3-ylamino]-5-oxo-4,5-dihydropyrazine-2-carbonitrile as a potent, orally bioavailable corticotropin-releasing factor-1 receptor antagonist” (J Med Chem, 2009)
